Results on 2 molecules are retold here after ChEMBL document CHEMBL5230083, “Novel 2, 5-diketopiperazine derivatives as potent selective histone deacetylase 6 inhibitors: Rational design, synthesis and antiproliferative activity” (Eur J Med Chem, 2020).

Series [1] has as its target Histone deacetylase 3 (Homo sapiens) (UniProt O15379). Briefly: Inhibition of HDAC3 (unknown origin) using Fluor de lys as substrate by fluorescence based analysis. In short, it runs like this:
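Fluor de Lys fluorogenic substrate/developer activity assay, run by a contract lab. […] Experiments were run in duplicate.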

A further series has as its target Histone deacetylase 4 (Homo sapiens, UniProt P56524). Briefly: Inhibition of HDAC4 (unknown origin) using Fluor de lys as substrate by fluorescence based analysis.
The target of another series is Histone deacetylase 5 (Homo sapiens, UniProt Q9UQL6). Briefly: Inhibition of HDAC5 (unknown origin) using Fluor de lys as substrate by fluorescence based analysis.
Histone deacetylase 5, sequence (Q9UQL6 whole entry): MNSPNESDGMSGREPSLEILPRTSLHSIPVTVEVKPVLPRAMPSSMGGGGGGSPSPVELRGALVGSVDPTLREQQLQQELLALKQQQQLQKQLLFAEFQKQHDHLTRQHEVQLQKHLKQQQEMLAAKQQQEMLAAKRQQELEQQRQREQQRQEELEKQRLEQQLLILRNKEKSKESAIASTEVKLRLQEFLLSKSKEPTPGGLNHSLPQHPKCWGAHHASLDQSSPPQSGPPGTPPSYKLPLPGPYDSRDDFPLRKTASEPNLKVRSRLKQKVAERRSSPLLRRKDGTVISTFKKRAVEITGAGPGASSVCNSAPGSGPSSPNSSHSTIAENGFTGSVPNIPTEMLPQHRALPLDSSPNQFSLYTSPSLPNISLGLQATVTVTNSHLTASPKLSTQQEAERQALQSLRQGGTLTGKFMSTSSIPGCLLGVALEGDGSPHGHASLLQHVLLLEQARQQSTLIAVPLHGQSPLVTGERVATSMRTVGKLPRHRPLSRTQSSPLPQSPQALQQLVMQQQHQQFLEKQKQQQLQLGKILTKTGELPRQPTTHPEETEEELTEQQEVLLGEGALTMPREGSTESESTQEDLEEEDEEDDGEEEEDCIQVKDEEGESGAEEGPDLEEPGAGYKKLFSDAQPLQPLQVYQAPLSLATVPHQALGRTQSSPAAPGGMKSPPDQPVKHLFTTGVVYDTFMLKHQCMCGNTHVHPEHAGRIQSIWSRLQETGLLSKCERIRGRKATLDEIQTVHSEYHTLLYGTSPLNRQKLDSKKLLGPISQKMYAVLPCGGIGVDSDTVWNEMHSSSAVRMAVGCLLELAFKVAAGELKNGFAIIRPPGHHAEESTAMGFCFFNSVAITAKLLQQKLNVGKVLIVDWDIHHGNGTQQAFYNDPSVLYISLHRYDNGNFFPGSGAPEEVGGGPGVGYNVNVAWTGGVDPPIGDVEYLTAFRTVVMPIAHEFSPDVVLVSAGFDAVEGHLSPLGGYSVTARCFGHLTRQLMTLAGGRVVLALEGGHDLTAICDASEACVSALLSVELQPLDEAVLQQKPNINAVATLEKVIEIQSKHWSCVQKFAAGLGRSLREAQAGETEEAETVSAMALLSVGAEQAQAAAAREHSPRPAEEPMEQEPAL
Another series has as its target Histone deacetylase 9 (Homo sapiens, UniProt Q9UKV0). Briefly: Inhibition of HDAC9 (unknown origin) using Fluor de lys as substrate by fluorescence based analysis.
For series [2], the target named is Polyamine deacetylase HDAC10 (Homo sapiens, UniProt Q969S8). Briefly: Inhibition of HDAC10 (unknown origin) incubated for 1 hr by TR-FRET analysis. On the technique in general: TR-FRET usually uses a lanthanide donor and a delayed reading to cut background.
Polyamine deacetylase HDAC10, sequence (Q969S8 whole entry): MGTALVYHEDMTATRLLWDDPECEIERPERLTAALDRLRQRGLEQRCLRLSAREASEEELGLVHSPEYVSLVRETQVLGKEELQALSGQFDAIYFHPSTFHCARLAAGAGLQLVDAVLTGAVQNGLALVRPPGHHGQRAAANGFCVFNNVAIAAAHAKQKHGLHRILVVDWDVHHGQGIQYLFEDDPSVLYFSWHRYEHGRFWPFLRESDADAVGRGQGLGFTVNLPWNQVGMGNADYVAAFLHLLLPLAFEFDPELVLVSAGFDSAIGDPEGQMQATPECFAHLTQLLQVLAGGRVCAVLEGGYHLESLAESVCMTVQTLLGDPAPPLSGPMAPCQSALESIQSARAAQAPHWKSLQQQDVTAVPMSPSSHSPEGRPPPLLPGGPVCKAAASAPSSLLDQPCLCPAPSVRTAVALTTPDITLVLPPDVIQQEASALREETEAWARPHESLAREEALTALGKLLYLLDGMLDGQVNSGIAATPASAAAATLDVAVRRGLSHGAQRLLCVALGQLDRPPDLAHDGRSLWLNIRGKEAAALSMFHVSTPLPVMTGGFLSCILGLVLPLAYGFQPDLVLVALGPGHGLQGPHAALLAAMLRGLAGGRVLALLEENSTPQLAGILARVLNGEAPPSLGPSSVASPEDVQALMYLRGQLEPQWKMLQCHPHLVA
In a further series the target is Histone deacetylase 11 (Homo sapiens, UniProt Q96DB2). Briefly: Inhibition of HDAC11 (unknown origin) using Fluor de lys as substrate by fluorescence based analysis.
Histone deacetylase 11, sequence (Q96DB2 whole entry): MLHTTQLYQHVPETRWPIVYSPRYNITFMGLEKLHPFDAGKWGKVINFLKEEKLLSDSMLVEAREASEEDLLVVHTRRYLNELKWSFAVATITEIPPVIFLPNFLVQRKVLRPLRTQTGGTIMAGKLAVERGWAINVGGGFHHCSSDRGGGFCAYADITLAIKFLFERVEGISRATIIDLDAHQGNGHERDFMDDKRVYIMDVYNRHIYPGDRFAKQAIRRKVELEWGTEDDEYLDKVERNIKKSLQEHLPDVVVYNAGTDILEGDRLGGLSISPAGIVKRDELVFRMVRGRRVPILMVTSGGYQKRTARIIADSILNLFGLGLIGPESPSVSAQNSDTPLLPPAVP
Series [3] addresses Protein deacetylase HDAC6 (Homo sapiens) (UniProt Q9UBN7). Briefly: Inhibition of HDAC6 in human HCT-116 cells assessed as increase in acetylated alpha-tubulin level incubated for 24 hrs by Western blot analysis. It counts as cell-based. To be noted: dose 0.1-10 µM. Put shortly:
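HCT116 cells were seeded overnight, then treated at 0.1, 1 and 10 μM for 24 h. Cells were lysed with protein extraction reagent plus EDTA-free protease inhibitors. 30 µg protein per sample was resolved by SDS-PAGE and blotted to nitrocellulose. Ac-α-tubulin and Ac-H3 were probed and detected by ECL.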
For orientation: In western blotting, separated proteins are transferred to a membrane and probed.

The subject of a further series is HOP-62. Briefly: Antiproliferative activity against human HOP-62 cells assessed as cell growth at 10 uM incubated for 48 hrs by SRB assay relative to control. It counts as functional. Particulars: read-out: Activity. In short, it runs like this:
(§1)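 Single-concentration screen at 10 μM run by NCI on its NCI-60 human tumour panel (blood, lung, colon, CNS, melanoma, ovary, kidney, prostate, breast), following the NCI-60 published methodology. Read-out is growth percent relative to untreated cells.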
For orientation: The SRB assay estimates cell density from bound dye.

The next series relates to NCI-H226. Briefly: Antiproliferative activity against human NCI-H226 cells assessed as cell growth at 10 uM incubated for 48 hrs by SRB assay relative to control. It counts as functional. Particulars: read-out: Activity. Put shortly: as §1
For a further series, the system named is NCI-H522. Briefly: Antiproliferative activity against human NCI-H522 cells assessed as cell growth at 10 uM incubated for 48 hrs by SRB assay relative to control. It counts as functional. To be noted: read-out: Activity. Put shortly:
as §1

The test system of a further series is SF-539. Briefly: Antiproliferative activity against human SF-539 cells assessed as cell growth at 10 uM incubated for 48 hrs by SRB assay relative to control. It counts as functional. Particulars: read-out: Activity. In short, it runs like this:
as §1

The subject of the next series is M14. Briefly: Antiproliferative activity against human M14 cells assessed as cell growth at 10 uM incubated for 48 hrs by SRB assay relative to control. To be noted: read-out: Activity. It counts as functional. In short, it runs like this:
as §1

For a further series, the system named is SN12C. Briefly: Antiproliferative activity against human SN12C cells assessed as cell growth at 10 uM incubated for 48 hrs by SRB assay relative to control. It counts as functional. Particulars: read-out: Activity. Put shortly: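 NCI-60 single-dose screen: compounds tested at 10 μM, and growth percent of each cell line calculated. The full method follows the NCI DTP protocol.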

In the next series the test system is DU-145. Briefly: Antiproliferative activity against human DU-145 cells assessed as cell growth at 10 uM incubated for 48 hrs by SRB assay relative to control. It counts as functional. Particulars: read-out: Activity. Put shortly:
as §1

Another series relates to BT-549. Briefly: Antiproliferative activity against human BT-549 cells assessed as cell growth at 10 uM incubated for 48 hrs by SRB assay relative to control. It counts as functional. Particulars: read-out: Activity. In short, it runs like this: as §1
The next series concerns RPMI-8226. Briefly: cells. It counts as functional, cell-based. Particulars: Homo sapiens, RPMI-8226, 72 h.
The species entered for series [4] is Homo sapiens. Briefly: Selectivity index, ratio of IC50 for inhibition of HDAC1 (unknown origin) to IC50 for inhibition of HDAC6 (unknown origin). In short, it runs like this:
(§2)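 Ratio of IC50 values, each from a Fluor de Lys fluorogenic HDAC assay run in duplicate.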

The species named for series [5] is Homo sapiens. Briefly: Selectivity index, ratio of IC50 for inhibition of HDAC8 (unknown origin) to IC50 for inhibition of HDAC6 (unknown origin). Put shortly:
as §2

In another series the test system is OVCAR-4. Briefly: Antiproliferative activity against human OVCAR-4 cells assessed as cell growth at 10 uM incubated for 48 hrs by SRB assay relative to control. It counts as functional. Particulars: read-out: Activity. Put shortly: as §1
Series [6] deals with A549. Briefly: Antiproliferative activity against human A549 cells assessed as inhibition of cell growth incubated for 72 hrs by alamar blue assay. It counts as functional, cell-based. Particulars: A549, 72 h. In short, it runs like this:
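Cells grown in IMDM with 20% FBS and penicillin/streptomycin at 37 °C, 5% CO2. Compound added to plated cells for 72 h. Alamar blue (1 mM solution) then added for 5–6 h, and fluorescence read at 530/590 nm. IC50 derived for single-agent treatment.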

Series [7] has as its system A549. Briefly: Antiproliferative activity against human A549 cells assessed as inhibition of cell growth incubated for 72 hrs in presence of adriamycin by alamar blue assay. It counts as functional, cell-based. Particulars: A549, 72 h. In short, it runs like this:
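Alamar blue assay in IMDM/20% FBS at 37 °C, 5% CO2. Cells were exposed to the two agents together for 72 h, with 5–6 h Alamar blue and fluorescence at 530/590 nm. IC50 in combination was determined. CI50 = IC50Ac/IC50As + IC50Bc/IC50Bs, comparing combination with single-agent IC50s.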

Series [8] deals with A549. Briefly: Synergistic antiproliferative activity against human A549 cells assessed as combination index incubated for 72 hrs presence of adriamycin by alamar blue assay. It counts as functional.
Series [9] is described as follows: Microsomal stability in human liver microsomes assessed as half life at 0.5 uM prewarmed for 5 mins followed by NADPH addition and measured for 90 mins by LC-MS/MS analysis. It counts as ADME, Microsome. Particulars: time 95 min. In short, it runs like this: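 Incubation held 0.8 mg/mL human liver microsomes, MgCl2, potassium phosphate buffer pH 7.4 and 0.5 μM compound. After 5 min prewarming at 37 °C, NADPH started the reaction.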

Calls of active or inactive are those of the source. The calls are words filed in the database; no cut-off is given here.

Histone deacetylase 9, sequence (Q9UKV0 whole entry): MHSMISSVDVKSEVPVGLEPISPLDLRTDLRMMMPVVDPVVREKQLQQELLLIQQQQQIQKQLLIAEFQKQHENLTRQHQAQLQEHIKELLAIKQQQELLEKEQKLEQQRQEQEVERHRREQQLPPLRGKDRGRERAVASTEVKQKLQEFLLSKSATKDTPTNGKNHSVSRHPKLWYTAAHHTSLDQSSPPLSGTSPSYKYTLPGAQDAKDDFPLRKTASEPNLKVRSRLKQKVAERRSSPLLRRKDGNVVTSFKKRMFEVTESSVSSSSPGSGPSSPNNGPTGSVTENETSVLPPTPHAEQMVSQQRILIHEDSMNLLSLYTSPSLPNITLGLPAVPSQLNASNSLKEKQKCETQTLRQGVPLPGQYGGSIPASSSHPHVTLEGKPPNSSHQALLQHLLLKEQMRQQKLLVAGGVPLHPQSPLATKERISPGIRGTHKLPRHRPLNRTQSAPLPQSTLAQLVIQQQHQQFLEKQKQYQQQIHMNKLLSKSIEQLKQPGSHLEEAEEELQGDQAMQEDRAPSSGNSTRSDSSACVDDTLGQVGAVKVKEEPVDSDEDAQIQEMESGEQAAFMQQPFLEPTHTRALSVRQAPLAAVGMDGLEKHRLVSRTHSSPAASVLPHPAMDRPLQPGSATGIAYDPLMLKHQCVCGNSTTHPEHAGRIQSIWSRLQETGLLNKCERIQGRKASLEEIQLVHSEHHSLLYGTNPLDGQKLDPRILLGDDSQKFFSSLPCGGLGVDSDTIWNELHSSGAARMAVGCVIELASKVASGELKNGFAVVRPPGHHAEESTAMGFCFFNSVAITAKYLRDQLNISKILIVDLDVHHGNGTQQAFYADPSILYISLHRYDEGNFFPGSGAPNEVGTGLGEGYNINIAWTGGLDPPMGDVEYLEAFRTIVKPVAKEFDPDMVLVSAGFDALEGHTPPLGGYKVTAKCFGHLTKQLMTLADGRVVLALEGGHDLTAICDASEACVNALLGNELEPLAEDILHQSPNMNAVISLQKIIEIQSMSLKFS
Histone deacetylase 3 (Homo sapiens), sequence (O15379 whole entry): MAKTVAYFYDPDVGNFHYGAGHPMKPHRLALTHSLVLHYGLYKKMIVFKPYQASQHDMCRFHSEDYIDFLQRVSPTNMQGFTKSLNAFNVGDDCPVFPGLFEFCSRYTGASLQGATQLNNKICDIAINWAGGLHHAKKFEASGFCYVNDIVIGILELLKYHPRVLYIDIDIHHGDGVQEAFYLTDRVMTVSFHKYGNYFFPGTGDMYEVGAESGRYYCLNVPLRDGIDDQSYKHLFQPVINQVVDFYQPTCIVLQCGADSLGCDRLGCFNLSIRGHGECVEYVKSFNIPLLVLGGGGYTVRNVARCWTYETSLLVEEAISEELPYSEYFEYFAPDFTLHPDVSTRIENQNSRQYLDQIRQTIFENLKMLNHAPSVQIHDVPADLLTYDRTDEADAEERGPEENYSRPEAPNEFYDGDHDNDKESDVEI
Protein deacetylase HDAC6 (Homo sapiens), sequence (Q9UBN7 whole entry): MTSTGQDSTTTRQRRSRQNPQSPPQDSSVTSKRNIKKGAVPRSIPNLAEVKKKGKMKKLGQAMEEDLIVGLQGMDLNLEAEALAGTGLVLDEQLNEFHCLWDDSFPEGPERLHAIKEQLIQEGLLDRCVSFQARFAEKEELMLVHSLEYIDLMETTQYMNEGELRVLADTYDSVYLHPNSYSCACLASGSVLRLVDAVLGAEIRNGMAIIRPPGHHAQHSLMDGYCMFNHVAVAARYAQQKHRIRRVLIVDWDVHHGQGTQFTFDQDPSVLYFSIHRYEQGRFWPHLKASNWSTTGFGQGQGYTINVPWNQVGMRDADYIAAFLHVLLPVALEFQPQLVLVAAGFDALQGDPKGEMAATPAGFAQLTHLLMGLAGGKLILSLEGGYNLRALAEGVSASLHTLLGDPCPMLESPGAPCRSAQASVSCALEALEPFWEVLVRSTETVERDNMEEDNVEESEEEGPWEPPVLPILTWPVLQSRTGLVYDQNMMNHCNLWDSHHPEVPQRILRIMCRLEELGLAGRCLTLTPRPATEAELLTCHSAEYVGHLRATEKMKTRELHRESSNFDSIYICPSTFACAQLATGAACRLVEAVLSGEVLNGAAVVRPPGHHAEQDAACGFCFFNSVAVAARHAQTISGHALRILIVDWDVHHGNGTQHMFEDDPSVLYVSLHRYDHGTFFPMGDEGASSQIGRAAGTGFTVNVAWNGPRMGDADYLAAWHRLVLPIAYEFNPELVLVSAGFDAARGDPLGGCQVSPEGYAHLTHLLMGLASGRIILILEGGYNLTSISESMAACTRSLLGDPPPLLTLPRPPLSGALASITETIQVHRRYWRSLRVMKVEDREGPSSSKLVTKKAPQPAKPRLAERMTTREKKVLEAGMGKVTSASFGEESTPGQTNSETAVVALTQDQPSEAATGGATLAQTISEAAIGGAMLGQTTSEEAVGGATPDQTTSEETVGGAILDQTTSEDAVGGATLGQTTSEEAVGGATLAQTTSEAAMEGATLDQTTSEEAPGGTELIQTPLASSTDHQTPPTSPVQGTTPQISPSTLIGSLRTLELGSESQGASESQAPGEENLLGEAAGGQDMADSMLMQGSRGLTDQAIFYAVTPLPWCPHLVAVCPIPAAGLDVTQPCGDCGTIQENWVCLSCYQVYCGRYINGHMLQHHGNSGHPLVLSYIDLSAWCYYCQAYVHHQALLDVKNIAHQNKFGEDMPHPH

As to `O=C1CN(Cc2ccc(C(=O)NO)cc2)C(=O)[C@@H](Cc2c[nH]c3ccccc23)N1`, the inhibition result in series [1] was “inactive”. The IC50 on Histone deacetylase 4 turned out to be 5.62 µM; at Histone deacetylase 5, 4.37 µM; against Histone deacetylase 9, 2.56 µM; in series [2] it was 0.105 µM; against Histone deacetylase 11, 1.8 µM; with RPMI-8226 it was 33.2 µM. In addition, the inhibition result in series [3] is “Dose-Dependent Effect”. The growth at 10 µM was 102% in the series with HOP-62; 97.6% in the series on NCI-H226; 96.7% in the series on NCI-H522; 107% in the series on SF-539; 94.2% in the series on M14; 100% in the series with SN12C. For the same molecule, the growth at 10 µM was determined as 107% in the series with DU-145 and 98.2% in the series with BT-549.
For the molecule `O=C(NO)c1ccc(CN2CC(=O)N(Cc3ccccc3)[C@H](Cc3ccccc3)C2=O)cc1`, the Ratio IC50 in the series filed under Homo sapiens [4] turned out to be 981; in the series filed under Homo sapiens [5], 15. The growth at 10 µM in the series with HOP-62 turned out to be 87.8%; in the series with NCI-H522 it was 69.8%; with SF-539, 87.3%; in the series with M14, 90.4%; with OVCAR-4, 66.5%; in the series on SN12C, 96.6%. The values for the growth at 10 µM in the series on DU-145 and in the series with BT-549 were 87% and 103%, respectively. The IC50 was 11.7 µM in the series with RPMI-8226, 100 µM in the series with A549 [6] and 8.17 µM with A549 [7]. Moreover, the CI in the series on A549 [8] is 0.676. Besides, in series [9], the half-life at 0.5 µM was 9.7 h.

The IC50 is the concentration that gives 50% inhibition. For orientation: half-life means how long it takes for the measured level to halve.
